Compounds with a hit are over-represented: about 3.9% of the library has one in this group of screens.
tim10-1 inh: tim10-1 yeast growth inhibition; AID 463190; inhibition, % at 20 µM; S. cerevisiae tim10-1 ts strain growth, BacTiter-Glo, 24 h; hit rate 2.2% among 330,000;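 active means inhibition of at least 40%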;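 further: mutant grown at 25 °C; 0% = DMSO wells with yeast and 100% = wells holding no yeast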
UPR XBP1 act: adaptive UPR (XBP1) activation. CHO-XBP1 luciferase reporter, IRE1-XBP1 UPR activation, luminescence; percent of tunicamycin response, DMSO as zero. activation, % at 20 µM. hit rate 0.33% among 330,000. AID 463104;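 active means versus positive control, 20 µM dose yields 30% or more activation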;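 further: 100% = tunicamycin at 10 µg/mL and 0% = DMSO only wells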
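Test system: CHO-XBP1 luciferase reporter cells | Buffer or medium: Serum-containing F12 medium, 10% FBS | Schedule: 6 h compound exposure at 37 °C, 5% CO2 | Detection: Steady-Glo luciferase glow luminescence, 10 min after reagent addition | Read-out basis: Activation, % of tunicamycin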
TIM10 inh: growth inhibitors of TIM10 yeast strain; S. cerevisiae TIM10 strain growth, BacTiter-Glo luminescence, 24 h; hit rate 1.4% among 330,000; inhibition, % at 10 µM;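 active means inhibition of 40% or more at the single tested concentration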;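 further: wild-type TIM10 isogenic control strain grown at permissive 25 °C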
CHOP UPR activ: activators of apoptotic arm of unfolded protein response (CHOP); CHO-CHOP luciferase reporter, UPR activation, luminescence; percent of tunicamycin response over DMSO baseline; activation, % at 10 µM; hit rate 0.34% among 330,000;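 active means at 10 µM dose, activation of 40% or more, normalized to positive control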;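 further: 100% = tunicamycin at 10 µg/mL and 0% = DMSO alone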
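Material: CHO-CHOP cells, stable luciferase reporter of PERK-eIF2a-CHOP signalling; quantity: 500 reporter cells seeded per well; buffer or medium: F12 medium containing 10% fetal bovine serum; compound: one dose, 10 µM in 0.5% DMSO; incubation: 6 h compound treatment, 37 °C; measured by: Steady-Glo luciferase luminescence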
tim23-1 inh: inhibits growth of tim23-1 mutant yeast; S. cerevisiae tim23-1 growth, BacTiter-Glo luminescence, 24 h; inhibition, % at 20 µM; hit rate 1.3% among 330,000; AID 463212;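 active means growth inhibition of the mutant yeast at or above 50%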;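 further: temperature-sensitive mutant grown at 25 °C; plate controls were DMSO-treated mutant yeast for no effect and medium wells lacking yeast for full effect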
tim23-1 conf: confirmation of tim23-1 mutant yeast growth inhibitors; inhibition, % at 20 µM; hit rate 83% among 4,400; shares compounds with tim23-1 inh; S. cerevisiae tim23-1 growth, BacTiter-Glo luminescence, 24 h;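 active means inhibition above about 39% in either of two replicate wells at 20 µM, limit read from the data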;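 further: temperature-sensitive tim23-1 mutant grown at 25 °C; 0% = DMSO wells with yeast and 100% = medium wells without yeast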
Active calls of the source: *; x = not tested or not shown.

SMILES	tim10-1 inh	UPR XBP1 act	TIM10 inh	CHOP UPR activ	tim23-1 inh	tim23-1 conf
CSC1=N/C(=C\c2ccccc2F)C(=O)S1	21	2	12	-1	52*	51*
CC1(c2ccccc2)CC(C)(C)N2C(=O)C(=O)c3cccc1c32 (centres undefined)	38	0	-4	-2	61*	56*
CCCCNC1=CC(=O)C(=O)c2ccccc21	-3	-2	22	2	55*	56*
CCCCn1c(N)c(N(CCC(C)C)C(=O)c2ccc3c(c2)OCO3)c(=O)[nH]c1=O	23	-1	9	0	62*	58*
Cc1csc(NC(=O)CCC(=O)N(CC(=O)NC2CCCCC2)c2ccccc2)n1	-14	-5	-1	2	3	x
O=C(N/N=C/c1cccc([N+](=O)[O-])c1)c1cc(-c2ccc3c4c(cccc24)CC3)n[nH]1	33	-2	24	-1	0	x
Cc1ccc(C2CC(c3cccs3)=NN2C(=O)CCl)cc1 (centres undefined)	25	-7	35	2	64*	-29
Cc1cccc(NC(=O)NNC(=O)c2sccc2-n2cccc2)c1	4	-1	-7	0	-5	x
Cc1cc2c3c(c1)C1(C(=O)N3C(C)(C)CC2C)C(C#N)=C(N)Oc2cc(O)ccc21 (centres undefined)	34	0	11	0	28	x
Cc1ccc(Nc2cc(C)c3ccc(O)cc3n2)cc1C	-16	3	11	2	82*	36*
CC(C)(C)C(=O)C(Cl)C(=O)Nc1ccccc1 (centres undefined)	36	54*	-58	21	70*	-11
Cc1[nH][nH]c(=O)c1C(c1ccc(-c2ccc(Cl)c(Cl)c2)o1)c1c(C)[nH][nH]c1=O	35	2	-4	2	75*	46*
COc1ccc(-c2nc3ccccc3c(=O)n2O)cc1	40	-1	31	0	58*	52*
O=C(Nc1ccccc1-c1nnn(CC(=O)N2CCCc3ccccc32)n1)c1ccc(Cl)cc1	24	-3	27	1	56*	26
CCc1ccccc1NC(=O)CSc1nc2n[nH]c(C)c2c(=N)n1-c1cccc(OC)c1	23	7	13	3	29	x
NC(=O)CC(NC(=O)Cc1ccc(Br)cc1)c1ccc(N2CCC(N3CCCCC3)CC2)c([N+](=O)[O-])c1 (centres undefined)	5	-1	13	1	15	x
CCc1cccc(CC)c1-n1c(SCC(=O)N2CCCc3ccccc32)nc(O)cc1=O	7	-1	-2	-1	12	x
CCN(CC(=O)Nc1ccc(OC)cc1)CC(=O)Nc1sc2c(c1C(=O)OC)CCCC2	-6	4	21	3	14	x
CCc1c(C)nc2cc(-c3ccc(OC)c(OC)c3)nn2c1NCC1CC1	33	4	14	4	69*	46*
CCc1ccc(C(=O)NNC(=O)c2cccc(S(=O)(=O)N3CCN(C)CC3)c2)cc1	1	-1	9	1	11	x
Cc1csc2c(N3CCN(C(=O)Nc4ccc(Cl)c(Cl)c4)CC3)ncnc12	27	-4	19	0	67*	50*
COc1ccc(NS(=O)(=O)c2cc3c4c(c2)CCN4C(=O)CC3)cc1OC	2	-1	-4	2	14	x
CC(=O)C[C@@H](O)CC(=O)[C@@H]1OC(=O)CCCCCCc2ccccc21	21	1	0	1	24	x
O=C(O/N=C1\CCCc2ccccc21)c1cccs1	15	2	38	6	25	x
O=C(CCc1ccccc1)NC(=S)Nc1ccccc1Br	-9	-2	29	1	50*	32
SMILES	tim10-1 inh	UPR XBP1 act	TIM10 inh	CHOP UPR activ	tim23-1 inh	tim23-1 conf
Cc1ccc(CN(c2ccc(C(=O)N3CCc4ccccc4C3)cc2)S(C)(=O)=O)cc1	24	0	33	0	31	x
CCCc1cc(=O)[nH]c(SCC(=O)NCCN2C(=O)CSC2=O)n1	-10	0	10	0	7	x
CC(C)(O)c1cc2ccc(C#Cc3ccsc3)cc2c(=O)o1	12	13	17	5	60*	24
CS/C(=N\S(=O)(=O)c1ccc(Cl)cc1)c1ccccc1	23	0	36	-1	57*	36
Cc1cc(C(=O)N/N=C/c2cccs2)n[nH]1	-20	1	-18	1	-8	x
Cc1c(C(=O)NCc2ccoc2)oc2ccc3c(c12)C(=O)CC(C)(C)O3	30	6	38	4	52*	53*
CC(=O)Nc1ccc(C2CC(c3ccc(Cl)cc3)=NN2c2ccccc2)cc1 (centres undefined)	38	-6	23	3	63*	42*
CCN(CC)c1ccc2c(C)c(-c3ccc(N)cc3)c(=O)oc2c1	24	4	38	3	55*	67*
CCCC(=O)N(c1ccc(C(=O)O)cc1)c1nc(-c2ccccc2)c(C)s1	17	1	15	0	19	x
O=c1[nH]c(-c2ccco2)nc2sc3c(c12)CCCC3	32	3	28	3	50*	48*
Cc1cc(Cl)cc(C)c1OCC(=O)NC1CCCCCC1	3	3	3	4	18	x
CCOC(=O)c1sc(=NC(=O)c2ccco2)n(C)c1C	15	9	25	8	54*	44*
COc1ccc(CCNC(=S)Nc2cccc(C)c2C)cc1	31	2	23	0	50*	28
O=C(NN=C1CCCCCC1)c1cc(-c2ccccc2)nc2ccccc12	24	-1	19	-1	28	x
COc1ccc(/C=c2\sc3nc(=O)c(C)nn3c2=O)c(OC)c1	31	-4	8	0	53*	39*
Cc1[nH]c(C(=O)O)c(C#N)c1C(=O)c1ccccc1	8	-9	6	-2	5	x
O=C(NC(=S)NC(=O)c1ccccc1F)c1ccccc1F	5	0	25	1	54*	48*
CCCCn1nnc(NC(=O)c2sc3cc(Cl)ccc3c2Cl)n1	5	0	23	-3	26	x
CCC1Oc2ccccc2N(CC(=O)NCCCN2CCN(c3ccc(OC)cc3)CC2)C1=O (centres undefined)	15	1	12	1	5	x
O=C(O)CN1C(=O)/C(=C\c2cc(Br)ccc2OCc2ccc(Cl)cc2Cl)SC1=S	28	-5	19	-1	53*	56*
CCOC(=O)c1ccc(NC(=O)CSc2nc(=O)n3cccc(C)c3n2)cc1	22	-3	-6	0	52*	50*
CCOc1ccc(C(=O)N2CCSC2=S)cc1	34	-3	19	0	51*	41*
O=C(O)c1cccc2c1C(=O)c1ccc(-c3ccc(OC(F)(F)F)cc3)cc1S2(=O)=O	-4	-1	2	1	-1	x
